# Data from ChEMBL document CHEMBL3085765, “The synthesis, antiviral, cytostatic and cytotoxic evaluation of a new series of acyclonucleotide analogues with a 1,2,3-triazole linker” (Eur J Med Chem, 2013).
# Tests used:
# [1] = test system: HeLa; experiment: Cytostatic activity against human HeLa cells after 3 days by coulter ZI particle counting analysis; assay type: functional, cell-based; conditions: 72 h
# In short: (§1)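 Cells seeded in 96-well plates and grown with or without serial dilutions of compound, 2 days for L1210 and 3 days for CEM and HeLa. IC50 taken as concentration inhibiting cell proliferation by 50%.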
# [2] = test system: L1210; experiment: Cytostatic activity against mouse L1210 cells after 2 days by coulter ZI particle counting analysis; assay type: functional, cell-based; conditions: L1210, 48 h; in short: as §1
# [3] = test system: CCRF-CEM; experiment: Cytostatic activity against human CEM cells after 3 days by coulter ZI particle counting analysis; assay type: functional, cell-based; conditions: 72 h; in short: as §1
# [4] = test system: Felid alphaherpesvirus 1; experiment: Antiviral activity against Feline herpesvirus infected in cat CRFK cells assessed as inhibition of virus-induced cytopathicity; assay type: functional, organism-based; conditions: Felid alphaherpesvirus 1, CRFK
# In short: (§2)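 Confluent monolayers (HEL for HSV-1 KOS and HSV-2 G; CRFK for feline herpes virus) in 96-well plates inoculated with 100 CCID50 of virus in presence of varying compound concentrations (100, 20, 4, … μM). Cytopathicity scored when complete in untreated infected controls; EC50 = concentration inhibiting virus-induced cytopathicity by 50%.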
# [5] = test system: Human alphaherpesvirus 2; experiment: Antiviral activity against Herpes simplex virus 2 G infected in human HEL cells assessed as inhibition of virus-induced cytopathicity; assay type: functional, organism-based; conditions: Human alphaherpesvirus 2, strain G; in short: as §2
# [6] = test system: Human alphaherpesvirus 1; experiment: Antiviral activity against Herpes simplex virus 1 KOS infected in human HEL cells assessed as inhibition of virus-induced cytopathicity; assay type: functional, organism-based; conditions: Human alphaherpesvirus 1, KOS; in short: as §2
smiles,measurement,setting,value
CCOP(=O)(CCCn1cc(Cn2c(=O)n(C(=O)c3ccccc3)c(=O)c3ccccc32)nn1)OCC,IC50,[1],129 µM
same,IC50,[2],> 200 µM
same,IC50,[3],44 µM
same,EC50,[4],24 µM
same,EC50,[5],17 µM
same,EC50,[6],17 µM
CCOP(=O)(CCCn1cc(Cn2ccc(=O)n(C(=O)c3ccccc3)c2=O)nn1)OCC,IC50,[1],> 200 µM
same,IC50,[2],> 200 µM
same,IC50,[3],> 200 µM
same,EC50,[4],> 200 µM
same,EC50,[5],> 200 µM
same,EC50,[6],> 200 µM
